Screens: PubChem, several laboratories
ABHD5-PLIN5 inh: ABHD5-PLIN5 interaction inhibitors, primary screen, cell lysate, split luciferase complementation, luminescence. inhibition, % at 4 µM. Perilipin-5 (Homo sapiens) + 1-acylglycerol-3-phosphate O-acyltransferase ABHD5 (Homo …. Split G. princeps luciferase complementation, 4 h. 360,000 compounds, 0.78% hits;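 active = inhibition above the mean inhibition across every tested compound plus 3 SD, cut at about 22% in these data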
A3A deaminase: APOBEC3A ssDNA deaminase inhibitors, primary screen, selectivity assay for APOBEC3G inhibitor project, biochemical, FAM/TAMRA oligo cleavage fluorescence; DNA dC->dU-editing enzyme APOBEC-3A (Homo sapiens), P31941; recombinant A3A, FAM/TAMRA ssDNA deamination fluorescence; inhibition, % at 20 µM; 330,000 compounds, 0.41% hits; AID 493011, 2011;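 active = at least 40% inhibition at 20 µM here, with at most 30% in a related deaminase screen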
Target sequence (P31941 whole entry, looked up): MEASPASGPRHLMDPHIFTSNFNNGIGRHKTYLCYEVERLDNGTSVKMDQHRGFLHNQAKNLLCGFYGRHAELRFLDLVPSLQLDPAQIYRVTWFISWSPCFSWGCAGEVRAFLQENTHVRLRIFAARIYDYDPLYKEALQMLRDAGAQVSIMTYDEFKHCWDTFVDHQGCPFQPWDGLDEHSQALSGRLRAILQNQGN
HCV core dimer: inhibitors of HCV core protein dimerization, primary screen, biochemical, TR-FRET, high-throughput. 300,000 compounds, 0.33% hits. TR-FRET GST/Flag-core106 dimerization, 1536-well. inhibition, % at 5 µM;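 active = inhibition above the mean of all tested compounds plus 3 SD, set per screening campaign, cut at about 45% in these data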
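Material: Tagged HCV core106 pair (GST and Flag) | Amount: GST-core106 13.5 nM, Flag-core106 17 nM | Medium: KF-containing HEPES buffer, pH 7.45, DTT, CHAPS, BSA | Reagent: Eu donor and XL665 acceptor anti-tag antibodies | Schedule: 4 h at 22.5 °C | Technique: Time-resolved FRET, ex 340 nm, em 617 and 671 nm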
PRMT1 FP inh: PRMT1 methyltransferase inhibitors, primary screen, biochemical, fluorescence polarization. Protein arginine N-methyltransferase 1 (Homo sapiens), Q99873. recombinant PRMT1, activity-based probe fluorescence polarization. inhibition, % at 2.79 µM. 370,000 compounds, 1.3% hits. AID 652257, 2013;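 active = inhibition above about 21% made by adding two undisclosed values, limit read from the data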
Target sequence (Q99873 whole entry, looked up): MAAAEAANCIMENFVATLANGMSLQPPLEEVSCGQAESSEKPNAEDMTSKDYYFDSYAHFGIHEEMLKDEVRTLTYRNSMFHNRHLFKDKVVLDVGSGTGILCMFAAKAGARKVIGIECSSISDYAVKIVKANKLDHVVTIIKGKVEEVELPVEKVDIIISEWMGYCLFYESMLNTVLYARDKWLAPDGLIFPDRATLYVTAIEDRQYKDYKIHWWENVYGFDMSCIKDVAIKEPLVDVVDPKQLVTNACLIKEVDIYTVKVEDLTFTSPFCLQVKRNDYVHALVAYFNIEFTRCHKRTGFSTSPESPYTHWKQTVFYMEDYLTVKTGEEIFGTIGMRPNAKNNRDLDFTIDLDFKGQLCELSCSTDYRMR
NS3 helicase inh: inhibitors of HCV NS3 helicase, primary screen, biochemical, Cy5 molecular beacon fluorescence; AID 1800, 2009; 290,000 compounds, 0.56% hits; Hepatitis C virus NS3 helicase; NS3 helicase DNA unwinding; inhibition, % at 10.9 µM;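 active = inhibition above the mean of all tested compounds plus 3 SD, set per campaign, cut at about 35% in these data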
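Assay system – hepatitis C virus NS3 helicase domain fragment enzyme · Buffer or medium – MOPS pH 6.5, MgCl2, DTT, Tween20, BSA · Reagent – Cy5/quencher beacon DNA duplex and ATP to start · Compound – single 10.9 µM dose · Timing – 1 h at 25 °C · Technique – Cy5 beacon fluorescence read at start and 1 h · Measure – % inhibition of unwinding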
APOBEC3G inh: APOBEC3G DNA deaminase inhibitors, primary screen, biochemical, fluorescence, single-stranded DNA substrate, uHTS; DNA dC->dU-editing enzyme APOBEC-3G (Homo sapiens), Q9HC16; recombinant A3G, ssDNA deamination FAM/TAMRA fluorescence; inhibition, % at 20 µM; 330,000 compounds, 0.28% hits;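 active = inhibition of at least 40% at 20 µM, with no more than 30% in the related APOBEC3A deaminase screen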
PRMT1 confirm: PRMT1 methyltransferase inhibitors, confirmation, biochemical, fluorescence polarization, triplicate. recombinant His-PRMT1, activity-based probe fluorescence polarization. shares compounds with PRMT1 FP inh. inhibition, % at 2.79 µM. 3,300 compounds, 42% hits. AID 687036, 2013;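 active = mean inhibition across replicates above the hit cutoff derived for the earlier primary screen, cut at about 22% in these data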
Numbers stand for hits; i = inactive; nt = no result shown; ! = not active in a repeat. Only some compounds are listed: those with a hit (about 2.9% of all), similar ones and a draw of the others.

SMILES	ABHD5-PLIN5 inh	A3A deaminase	HCV core dimer	PRMT1 FP inh	NS3 helicase inh	APOBEC3G inh	PRMT1 confirm
CN1/C(=C\C=C\C2=[N+](C)c3ccc4ccccc4c3C2(C)C)C(C)(C)c2ccccc21	nt	i	i	nt	i	i	nt
C=C1C(=O)O[C@@H]2C[C@@H](C)[C@@H]3C=CC(=O)[C@@]3(C)[C@@H](OC(=O)CC(=O)O[C@H]3[C@@H]4C(=C)C(=O)O[C@@H]4C[C@@H](C)[C@@H]4C=CC(=O)[C@]43C)[C@H]12	99.4	i	i	29.0	nt	i	26.4
CN(C)c1ccc2c(c1)N=C(c1ccco1)OP2(=S)N1CCOCC1 (stereo not drawn)	i	i	i	26.2	i	i	49.5
CO[C@H]1C=C2CCN(C)[C@H]2C2c3cc4c(cc3C(=O)O[C@@H]21)OCO4 (stereo partly drawn)	i	i	i	i	nt	i	nt
CCC(CO)NC(=O)C1C=C2c3cccc4[nH]cc(c34)CC2N(C)C1 (stereo not drawn)	i	i	i	i	i	i	nt
Cc1cc(N2CCNC[C@H]2C)ccc1N1CC[C@H](O)C1	nt	nt	nt	41	nt	nt	i
N#CCCn1cc(C(=O)Nc2ccccc2Cl)c(-c2ccc(F)cc2)n1	i	i	i	i	i	i	nt
O=C1CC(N2CCC(n3c(=O)[nH]c4ccccc43)CC2)C(=O)N1c1ccc(F)cc1 (stereo not drawn)	i	i	i	45	i	i	i
Cc1cc(OC(C)C(=O)NCc2ccncc2)c2c3c(c(=O)oc2c1)CCC3 (stereo not drawn)	i	i	i	i	i	i	nt
CCOC(=O)c1c(/N=C/c2c(O)n(-c3ccccc3F)c(=S)[nH]c2=O)sc2c1CCCC2	i	i	i	41.8	i	i	i
CSc1ncc(/C=C2/C(=O)NC(=O)N(C3CCCCC3)C2=O)cn1	i	i	i	26	i	i	i
CC[C@@H](CO)NC(=O)[C@@H]1C=C2c3cccc4c3c(cn4C)C[C@H]2N(C)C1	i	i	i	46.6!	i	i	i
C=CCN1C(=O)/C(=C/c2ccc3c(c2)CCCN3CCC)C(=O)NC1=S	i	i	i	26	i	i	i
O=C1OCCC1NC1=NCCC1 (stereo not drawn)	i	i	i	i	i	i	nt
Cn1cccc1/C=C1\C(=O)NC(=O)N(Cc2ccco2)C1=O	i	nt	nt	31.0	i	nt	21.9
CC(C)[C@]12O[C@H]1[C@@H]1O[C@]13[C@]1(O[C@H]1C[C@H]1C4=C(CC[C@@]13C)C(=O)OC4)[C@@H]2O	nt	nt	i	nt	i	nt	nt
O=C1NC(=O)C(=Cc2c(Cl)cccc2Cl)C(=O)N1	i	nt	nt	31	nt	nt	i
CC(C)COC(=O)N1Cc2ccccc2-n2nncc2C1	i	nt	nt	i	nt	nt	nt
CSc1ncc(/C=C2/C(=O)NC(=O)N(C)C2=O)cn1	i	i	i	i	i	i	nt
O=C1NC(=O)N(Cc2ccccc2)C(=O)/C1=C/N1CCCc2ccccc21	i	i	i	28	i	i	i
Cc1cc(N2CCCCC2)ccc1C=C1C(=O)N(C)C(=S)N(C)C1=O	i	i	i	29	i	i	22
C=CCOC(=O)C1C(C(=O)O)C2(Cl)C(Cl)=C(Cl)C1(Cl)C2(Cl)Cl (stereo not drawn)	i	nt	nt	63.9	nt	nt	i
CCc1ccc(N2C(=O)NC(=O)/C(=C\c3cccn3CCOc3ccc(C(C)C)cc3)C2=O)cc1	i	i	i	i	i	i	nt
O=c1[nH]c(=O)n(C2CCCCC2)c(O)c1C1NCCc2ccccc21 (stereo not drawn)	i	i	i	28	i	i	i
O=C(c1cc(=O)[nH]c2ccc(Br)cc12)N1CCC2(CC1)OCCO2	i	i	i	i	i	i	nt
SMILES	ABHD5-PLIN5 inh	A3A deaminase	HCV core dimer	PRMT1 FP inh	NS3 helicase inh	APOBEC3G inh	PRMT1 confirm
COCCOC(=O)c1c(N)n(Cc2ccco2)c2nc3ccccc3nc12	i	i	i	30.5	i	i	i
COc1ccc(OC)c(N2C(=O)NC(=O)/C(=C/c3ccc([N+](=O)[O-])s3)C2=O)c1	i	i	i	28	i	i	58
COC(=O)C1=C(c2ccccc2)C[C@@H]2CC[C@H]1N2C(=O)NCCCOC(C)C	i	i	i	i	nt	i	nt
N#Cc1c(/N=C/c2c(O)n(Cc3ccco3)c(=O)[nH]c2=O)sc2c1CCCC2	i	i	i	25.6	i	i	i
O=c1[nH]c(=S)n(CCC2=CCCCC2)c(O)c1C=NCCCn1ccnc1	i	i	i	i	i	i	nt
O=C1NC(=O)N(Cc2ccccc2)C(=O)/C1=C/c1cnc(-c2ccccc2)nc1	i	i	i	i	i	i	nt
Cc1ccc(OCCn2cccc2/C=C2/C(=O)NC(=O)N(Cc3ccco3)C2=O)cc1	i	i	i	32.4	i	i	i
COc1ccc2c(c1)NP(=S)(c1ccccc1)N2C (stereo not drawn)	i	nt	nt	33.0	nt	nt	i
CC(C)c1oc(=O)cc2c1[C@@H](O)[C@H]1OC(=O)[C@@]3(C)C[C@@H](O)[C@@H](O)[C@@]2(C)C13 (stereo partly drawn)	i	i	i	i	i	i	nt
CCOC(=O)c1ccc(N=Cc2c(O)n(-c3ccc(OC)cc3)c(=S)[nH]c2=O)cc1	i	i	i	i	i	i	nt
CCN1CCN(C(=O)COc2ccc3oc4c(c3c2)CCCC4)CC1	i	i	nt	i	nt	i	nt
COc1ccc(-n2c(O)c(C=NCCN(C)C)c(=O)[nH]c2=O)cc1	i	i	i	i	i	i	nt
O=C1NC(=O)C(=Cc2ccc3c(c2)OCO3)C(=O)N1	nt	i	i	25	i	i	i
